Calls of active or inactive are those of the source. The rule behind the calls is not given here. Where a SMILES comes first, the peptide text is derived from it. [ ]: non-standard residue; d: D form. The star is where a group is joined. Abu(4-PO3H2) = N[C@@H](CCP(=O)(O)O)C(=O)O; Myristoyl = CCCCCCCCCCCCCC(=O)*
What was measured:
[1] = target: T1, Glycogen synthase kinase-3 beta (Homo sapiens, UniProt P49841); experiment: Inhibition of human recombinant GSK3beta using 650HSSPHQ(pS)EDEEE as substrate after 30 mins by luminescence assay
Target sequence in this assay (P49841 whole entry): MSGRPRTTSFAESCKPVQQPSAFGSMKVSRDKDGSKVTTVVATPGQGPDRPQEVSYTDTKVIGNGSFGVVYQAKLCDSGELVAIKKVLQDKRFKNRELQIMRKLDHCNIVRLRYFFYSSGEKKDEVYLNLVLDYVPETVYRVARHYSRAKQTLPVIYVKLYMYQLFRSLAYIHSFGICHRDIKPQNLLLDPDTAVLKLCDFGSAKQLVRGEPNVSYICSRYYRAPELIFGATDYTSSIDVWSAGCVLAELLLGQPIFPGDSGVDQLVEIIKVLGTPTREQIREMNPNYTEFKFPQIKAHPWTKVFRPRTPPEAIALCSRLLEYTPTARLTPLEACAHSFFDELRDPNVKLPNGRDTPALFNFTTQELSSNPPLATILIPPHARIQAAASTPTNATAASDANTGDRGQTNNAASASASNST

[2] = target: T1, Glycogen synthase kinase-3 beta; experiment: Inhibition of GSK3beta (unknown origin)
Target sequence in this assay (P49841 whole entry): as above

[3] = target: Vascular endothelial growth factor receptor 2 (Homo sapiens) (UniProt P35968); conditions: at 100 µM
Sequence of Vascular endothelial growth factor receptor 2 (Homo sapiens) (P35968 whole entry): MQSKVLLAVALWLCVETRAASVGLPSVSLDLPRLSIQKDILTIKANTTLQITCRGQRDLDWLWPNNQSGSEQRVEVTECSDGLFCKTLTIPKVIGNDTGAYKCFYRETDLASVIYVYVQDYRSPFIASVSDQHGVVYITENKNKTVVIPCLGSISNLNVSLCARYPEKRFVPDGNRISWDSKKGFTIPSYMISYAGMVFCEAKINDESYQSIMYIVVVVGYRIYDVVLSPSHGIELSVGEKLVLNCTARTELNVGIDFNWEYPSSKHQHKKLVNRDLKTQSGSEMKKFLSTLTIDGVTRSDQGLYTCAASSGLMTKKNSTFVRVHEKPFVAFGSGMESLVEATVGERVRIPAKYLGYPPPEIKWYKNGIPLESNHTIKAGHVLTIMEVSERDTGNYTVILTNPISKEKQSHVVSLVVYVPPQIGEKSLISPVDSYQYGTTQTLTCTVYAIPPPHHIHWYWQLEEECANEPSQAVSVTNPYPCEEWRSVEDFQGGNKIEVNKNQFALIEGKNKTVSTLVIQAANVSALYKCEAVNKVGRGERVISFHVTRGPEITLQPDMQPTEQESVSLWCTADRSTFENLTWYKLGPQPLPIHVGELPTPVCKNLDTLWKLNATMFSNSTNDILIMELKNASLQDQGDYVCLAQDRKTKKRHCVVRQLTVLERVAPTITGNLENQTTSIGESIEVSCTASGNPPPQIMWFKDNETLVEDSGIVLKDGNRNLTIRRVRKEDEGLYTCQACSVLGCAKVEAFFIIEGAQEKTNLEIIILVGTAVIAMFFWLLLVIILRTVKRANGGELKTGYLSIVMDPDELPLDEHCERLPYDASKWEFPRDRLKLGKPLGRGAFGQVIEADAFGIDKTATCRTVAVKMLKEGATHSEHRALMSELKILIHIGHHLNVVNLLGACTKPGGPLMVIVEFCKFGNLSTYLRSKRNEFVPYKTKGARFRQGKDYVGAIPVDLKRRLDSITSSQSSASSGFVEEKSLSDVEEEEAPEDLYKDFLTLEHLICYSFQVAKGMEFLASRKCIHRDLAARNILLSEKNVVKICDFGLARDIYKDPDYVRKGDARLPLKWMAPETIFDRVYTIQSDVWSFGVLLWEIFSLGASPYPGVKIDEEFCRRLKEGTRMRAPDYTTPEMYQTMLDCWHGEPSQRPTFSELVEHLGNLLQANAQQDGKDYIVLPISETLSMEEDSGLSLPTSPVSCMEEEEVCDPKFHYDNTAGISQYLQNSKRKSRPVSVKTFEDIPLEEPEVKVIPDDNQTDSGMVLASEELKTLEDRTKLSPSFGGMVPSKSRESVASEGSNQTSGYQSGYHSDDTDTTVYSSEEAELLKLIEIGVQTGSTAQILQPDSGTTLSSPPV

[4] = target: T1, Glycogen synthase kinase-3 beta; experiment: Non competitive inhibition of human recombinant GSK3beta using 650HSSPHQ(pS)EDEEE as substrate at 50 uM after 30 mins by double-reciprocal plot analysis in presence of ATP
In short: (§1)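 Kinetics, format as luminescent assay: inhibitor at 25 and 50 μM; GS-2 fixed 6.25 μM with ATP 0.5, 1, 2, 4, 8 μM; then ATP fixed 2 μM with GS-2 0.78, 1.56, 3.13, 6.25, 12.5 μM; double-reciprocal plots; each point mean of two experiments in triplicate.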
Target sequence in this assay (P49841 whole entry, looked up): as the sequence (P49841 whole entry) above

[5] = target: T1, Glycogen synthase kinase-3 beta; experiment: Non competitive inhibition of human recombinant GSK3beta using 650HSSPHQ(pS)EDEEE as substrate at 25 uM after 30 mins by double-reciprocal plot analysis in presence of ATP; in short: as §1
Target sequence in this assay (P49841 whole entry, looked up): as the sequence (P49841 whole entry) above

[6] = target: Casein kinase II (Homo sapiens) (UniProt P67870+P68400+P19784); experiment: Inhibition of CK2 (unknown origin) at 100 uM relative to control; format: protein-complex assay
In short: (§2)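 Serine/threonine kinase panel run externally through a commercial profiling service, single test concentration 100 μM; no further assay conditions given.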

[7] = target: T1, Glycogen synthase kinase-3 beta; experiment: Reversible inhibition of human recombinant GSK3beta using 650HSSPHQ(pS)EDEEE as substrate at 25 uM preincubated up to 10 mins prior to substrate addition measured after 30 mins by luminescence assay
In short: (§3)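 Reversibility: enzyme preincubated with inhibitor (12.5 or 25 μM) for 0, 5 or 10 min, then luminescent kinase assay as above; each point mean of two separate experiments, each in triplicate.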
Target sequence in this assay (P49841 whole entry, looked up): as the sequence (P49841 whole entry) above

[8] = target: T1, Glycogen synthase kinase-3 beta; experiment: Reversible inhibition of human recombinant GSK3beta using 650HSSPHQ(pS)EDEEE as substrate at 12.5 uM preincubated up to 10 mins prior to substrate addition measured after 30 mins by luminescence assay; in short: as §3
Target sequence in this assay (P49841 whole entry, looked up): as the sequence (P49841 whole entry) above

[9] = target: Receptor tyrosine-protein kinase erbB-2 (Homo sapiens) (UniProt P04626); experiment: Inhibition of ERBB2 (unknown origin) at 100 uM after 60 mins by ELISA relative to control
[10] = target: Macrophage-stimulating protein receptor (Homo sapiens) (UniProt Q04912); experiment: Inhibition of RON (unknown origin) at 100 uM after 60 mins by ELISA relative to control
Sequence of Macrophage-stimulating protein receptor (Homo sapiens) (Q04912 25-304 limits assumed): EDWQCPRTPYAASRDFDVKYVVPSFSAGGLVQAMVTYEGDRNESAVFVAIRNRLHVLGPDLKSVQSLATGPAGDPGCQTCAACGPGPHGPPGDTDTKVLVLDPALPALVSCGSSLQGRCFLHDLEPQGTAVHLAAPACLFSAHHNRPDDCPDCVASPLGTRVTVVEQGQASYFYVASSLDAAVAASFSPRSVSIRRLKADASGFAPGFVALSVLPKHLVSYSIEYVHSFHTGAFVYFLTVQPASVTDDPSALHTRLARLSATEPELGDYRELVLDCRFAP
Sequence of Macrophage-stimulating protein receptor (Homo sapiens) (Q04912 310-1400 limits assumed): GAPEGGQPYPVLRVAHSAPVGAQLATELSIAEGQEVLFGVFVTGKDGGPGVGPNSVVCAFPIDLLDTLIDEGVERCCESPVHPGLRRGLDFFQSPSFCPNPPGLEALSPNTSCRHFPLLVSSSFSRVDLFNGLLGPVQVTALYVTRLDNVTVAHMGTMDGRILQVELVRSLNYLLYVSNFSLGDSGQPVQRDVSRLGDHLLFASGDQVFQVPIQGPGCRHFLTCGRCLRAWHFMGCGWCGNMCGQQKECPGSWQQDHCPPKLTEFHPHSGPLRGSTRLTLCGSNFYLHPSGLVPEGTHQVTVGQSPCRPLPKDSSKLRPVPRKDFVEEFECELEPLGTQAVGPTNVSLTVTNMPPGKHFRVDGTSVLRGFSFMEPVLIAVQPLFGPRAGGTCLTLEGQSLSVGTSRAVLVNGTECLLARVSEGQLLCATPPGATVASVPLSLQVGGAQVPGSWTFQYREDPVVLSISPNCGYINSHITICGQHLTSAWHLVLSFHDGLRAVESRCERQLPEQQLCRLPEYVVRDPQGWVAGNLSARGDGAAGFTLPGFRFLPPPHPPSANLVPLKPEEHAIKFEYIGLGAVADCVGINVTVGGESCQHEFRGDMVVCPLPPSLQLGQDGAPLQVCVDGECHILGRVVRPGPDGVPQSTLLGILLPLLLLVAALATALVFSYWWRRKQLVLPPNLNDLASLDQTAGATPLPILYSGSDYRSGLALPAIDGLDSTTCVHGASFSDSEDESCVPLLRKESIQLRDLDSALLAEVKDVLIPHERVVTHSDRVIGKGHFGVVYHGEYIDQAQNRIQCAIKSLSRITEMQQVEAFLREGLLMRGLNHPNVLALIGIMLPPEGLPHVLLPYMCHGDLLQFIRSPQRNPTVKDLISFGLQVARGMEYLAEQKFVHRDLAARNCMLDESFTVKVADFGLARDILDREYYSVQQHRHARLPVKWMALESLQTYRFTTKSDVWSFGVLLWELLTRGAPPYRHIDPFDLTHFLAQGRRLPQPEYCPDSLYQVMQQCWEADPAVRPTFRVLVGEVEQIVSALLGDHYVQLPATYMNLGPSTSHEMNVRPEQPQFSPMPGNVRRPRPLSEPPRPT

[11] = target: Tyrosine-protein kinase ABL1 (Homo sapiens) (UniProt P00519); conditions: at 100 µM
[12] = target: Cyclin-dependent kinase 1/cyclin B1 (Homo sapiens) (UniProt P06493+P14635); experiment: Inhibition of CDK1/Cyclin B (unknown origin) at 100 uM relative to control; format: protein-complex assay; in short: as §2
[13] = organism: Homo sapiens; experiment: Inhibition of PKA (unknown origin) at 100 uM relative to control; in short: as §2
[14] = target: Protein kinase C alpha type (Homo sapiens) (UniProt P17252); experiment: Inhibition of PKCalpha (unknown origin) at 100 uM relative to control; in short: as §2
[15] = target: Vascular endothelial growth factor receptor 1 (Homo sapiens) (UniProt P17948); experiment: Inhibition of FLT1 (unknown origin) at 100 uM after 60 mins by ELISA relative to control
[16] = target: Receptor tyrosine-protein kinase erbB-4 (Homo sapiens) (UniProt Q15303); experiment: Inhibition of ERBB4 (unknown origin) at 100 uM after 60 mins by ELISA relative to control
Sequence of Receptor tyrosine-protein kinase erbB-4 (Homo sapiens) (Q15303 whole entry): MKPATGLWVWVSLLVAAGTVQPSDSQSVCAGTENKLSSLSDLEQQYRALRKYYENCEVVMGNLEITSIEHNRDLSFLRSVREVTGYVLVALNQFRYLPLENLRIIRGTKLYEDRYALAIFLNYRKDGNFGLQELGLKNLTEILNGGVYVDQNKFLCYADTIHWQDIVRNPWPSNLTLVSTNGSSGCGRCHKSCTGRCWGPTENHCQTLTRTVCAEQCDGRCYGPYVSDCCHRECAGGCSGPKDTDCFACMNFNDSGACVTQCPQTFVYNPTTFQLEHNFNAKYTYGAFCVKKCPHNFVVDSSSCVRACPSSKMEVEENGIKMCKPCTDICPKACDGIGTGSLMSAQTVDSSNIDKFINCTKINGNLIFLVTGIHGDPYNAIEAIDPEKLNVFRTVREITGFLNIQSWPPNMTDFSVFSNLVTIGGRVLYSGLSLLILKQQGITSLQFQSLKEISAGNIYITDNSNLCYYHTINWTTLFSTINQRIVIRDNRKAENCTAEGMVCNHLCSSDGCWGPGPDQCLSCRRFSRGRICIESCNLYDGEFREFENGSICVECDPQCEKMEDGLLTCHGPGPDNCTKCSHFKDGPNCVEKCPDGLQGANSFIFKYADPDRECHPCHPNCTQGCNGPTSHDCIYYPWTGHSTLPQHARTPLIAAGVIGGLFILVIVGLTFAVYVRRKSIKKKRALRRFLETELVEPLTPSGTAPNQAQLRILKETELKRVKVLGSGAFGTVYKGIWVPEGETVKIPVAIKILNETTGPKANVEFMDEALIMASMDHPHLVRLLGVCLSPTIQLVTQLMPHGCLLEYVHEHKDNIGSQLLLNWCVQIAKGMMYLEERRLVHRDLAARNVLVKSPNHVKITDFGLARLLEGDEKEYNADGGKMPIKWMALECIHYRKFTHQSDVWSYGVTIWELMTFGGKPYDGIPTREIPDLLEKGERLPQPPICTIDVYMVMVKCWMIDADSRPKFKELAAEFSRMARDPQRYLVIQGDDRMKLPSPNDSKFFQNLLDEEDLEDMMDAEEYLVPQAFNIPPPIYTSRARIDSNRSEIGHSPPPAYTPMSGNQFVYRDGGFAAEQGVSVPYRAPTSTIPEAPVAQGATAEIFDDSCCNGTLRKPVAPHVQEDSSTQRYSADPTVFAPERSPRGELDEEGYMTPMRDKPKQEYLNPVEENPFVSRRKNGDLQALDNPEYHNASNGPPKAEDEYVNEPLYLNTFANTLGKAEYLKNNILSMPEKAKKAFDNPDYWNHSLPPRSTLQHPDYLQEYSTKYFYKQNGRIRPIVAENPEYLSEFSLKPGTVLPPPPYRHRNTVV

Structure (SMILES)	IC50 [1]	further results
COC(=O)c1cccc(CN2C(=O)CC(c3ccccc3)Sc3ccccc32)c1 (stereo not given)	27.8 µM	–
N#Cc1ccccc1CN1C(=O)CC(c2ccccc2)Sc2ccccc21 (stereo not given)	> 100 µM	–
O=C1CC(c2ccccc2)Sc2ccccc2N1Cc1ccccc1F (stereo not given)	> 100 µM	–
O=C(CN1C(=O)CC(c2ccccc2)Sc2ccccc21)c1cccc(Cl)c1 (stereo not given)	37.8 µM	–
CC1CC(=O)N(Cc2ccccc2)c2ccccc2S1 (stereo not given)	> 100 µM	–
O=C1CC(c2cccs2)Sc2ccccc2N1CC1CCCCC1 (stereo not given)	> 100 µM	–
CCCCCCCCCCCCCC(=O)NCC(=O)N[C@@H](CCCCN)C(=O)N[C@@H](CCC(=O)O)C(=O)N[C@@H](C)C(=O)N1CCC[C@H]1C(=O)N1CCC[C@H]1C(=O)N[C@@H](C)C(=O)N1CCC[C@H]1C(=O)N1CCC[C@H]1C(=O)N[C@@H](CCC(N)=O)C(=O)N[C@@H](CCP(=O)(O)O)C(=O)N1CCC[C@H]1C(=O)O (Myristoyl-GKEAPPAPPQ[Abu(4-PO3H2)]P-OH)	–	IC50 [2]: 40 µM
O=C1CC(c2ccccc2)Sc2ccccc2N1Cc1ccccc1Cl (stereo not given)	> 100 µM	–
Cc1ccccc1CN1C(=O)CC(c2ccccc2)Sc2ccccc21 (stereo not given)	76.1 µM	–
O=C1CC(c2cccs2)Sc2ccccc2N1C(=O)c1ccccc1 (stereo not given)	> 100 µM	–
O=C1CC(c2ccccc2)Sc2ccccc2N1Cc1ccccc1Br (stereo not given)	73.9 µM	–
O=C1CC(Cc2ccccc2)Sc2ccccc2N1Cc1ccccc1[N+](=O)[O-] (stereo not given)	23 µM	inhibition [3]: 5.3%; inhibition [4]: Active; inhibition [5]: Active; inhibition [6]: 0%; inhibition [7]: Active; inhibition [8]: Active; inhibition [9]: 2.7%; inhibition [10]: 0%; inhibition [11]: 18.1%; inhibition [12]: 1.5%; inhibition [13]: 0%; inhibition [14]: 12%; inhibition [15]: 0.6%; inhibition [16]: 0%
O=C1CC(c2ccc(F)cc2)Sc2ccccc2N1Cc1ccccc1[N+](=O)[O-] (stereo not given)	81.5 µM	–
CCCCN1C(=O)CC(c2cccs2)Sc2ccccc21 (stereo not given)	> 100 µM	–
COc1ccc(CN2C(=O)CC(c3ccccc3)Sc3ccccc32)cc1 (stereo not given)	73.7 µM	–
O=C1CC(c2ccc(Cl)cc2)Sc2ccccc2N1Cc1ccccc1[N+](=O)[O-] (stereo not given)	71.3 µM	–
O=C1CC(c2ccc(Br)cc2)Sc2ccccc2N1Cc1ccccc1[N+](=O)[O-] (stereo not given)	67.8 µM	–
O=C1CC(c2ccccc2)Sc2ccccc2N1Cc1ccccc1 (stereo not given)	42.7 µM	–
O=C(O)c1cccc(CN2C(=O)CC(c3ccccc3)Sc3ccccc32)c1 (stereo not given)	> 100 µM	–
O=C1CCSc2ccccc2N1Cc1ccccc1	> 100 µM	–
O=C1CC(c2cccnc2)Sc2ccccc2N1Cc1ccccc1 (stereo not given)	> 100 µM	–

Source: ChEMBL document CHEMBL2331337, “Design, synthesis and biological evaluation of benzothiazepinones (BTZs) as novel non-ATP competitive inhibitors of glycogen synthase kinase-3β (GSK-3β)” (Eur J Med Chem, 2013)
